Where a name gives a salt, the structure may show the parent alone.
What was measured:
Fruit [1] = assay: Drug uptake in Solanum lycopersicum (tomato) fruit peel after 60 to 151 days post germination by GC-ECD analysis; type: ADME
Procedure, shortened: (§1)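 Organically grown tomatoes: seeded October 2000 in a pine-needle-enriched plot (period 1), transplanted in November to an unamended plot (periods 2–3), harvested March 2001. Tissues were blender-homogenized and analyzed by GC-ECD on a 30 m SPB-5 capillary column, with helium carrier at 1.5 mL/min. Quantified against external OCP standards as mean ng/g dry wt; LODs were 0.12–0.4 ng/g dry wt; samples were run in duplicate.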

Root [2] = assay: Drug uptake in Solanum lycopersicum (tomato) root after 16 to 59 days post germination by GC-ECD analysis; type: ADME; procedure, shortened: as §1
[3] = Root bioconcentration factor assessed as compound concentration in tomato plant dry mass to compound concentration in soil dry mass after 1 to 15 days post germination
Procedure, shortened: (§2)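 Root bioconcentration factor is the mean OCP concentration in tomato roots divided by the mean concentration in bulk soil, both on a dry weight basis. Both matrices were analyzed by GC-ECD with external standard quantification. Period 1 was in a pine-needle-enriched seedbed plot and periods 2–3 in an unamended transplant plot. Soil water content was measured by oven drying at 110 °C.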

[4] = Octanol-water partition coefficient, log KOW of the compound; type: physicochemical; conditions: read-out: log KOW
Stem [5] = assay: Drug uptake in Solanum lycopersicum (tomato) stem after 60 to 151 days post germination by GC-ECD analysis; type: ADME; procedure, shortened: as §1
Leaf [6] = assay: Drug uptake in Solanum lycopersicum (tomato) leaves after 1 to 15 days post germination by GC-ECD analysis; type: ADME; procedure, shortened: as §1
Root [7] = assay: Drug uptake in Solanum lycopersicum (tomato) root after 1 to 15 days post germination by GC-ECD analysis; type: ADME; procedure, shortened: as §1
Fruit [8] = assay: Drug uptake in Solanum lycopersicum (tomato) fruit flesh after 60 to 151 days post germination by GC-ECD analysis; type: ADME; procedure, shortened: as §1
Stem [9] = assay: Drug uptake in Solanum lycopersicum (tomato) stem after 1 to 15 days post germination by GC-ECD analysis; type: ADME; procedure, shortened: as §1
Leaf [10] = assay: Drug uptake in Solanum lycopersicum (tomato) leaves after 16 to 59 days post germination by GC-ECD analysis; type: ADME; procedure, shortened: as §1
[11] = Root bioconcentration factor assessed as compound concentration in tomato plant dry mass to compound concentration in soil dry mass after 16 to 59 days post germination; procedure, shortened: as §2
Stem [12] = assay: Drug uptake in Solanum lycopersicum (tomato) stem after 16 to 59 days post germination by GC-ECD analysis; type: ADME; procedure, shortened: as §1
Root [13] = assay: Drug uptake in Solanum lycopersicum (tomato) root after 60 to 151 days post germination by GC-ECD analysis; type: ADME; procedure, shortened: as §1
[14] = Root bioconcentration factor assessed as compound concentration in tomato plant dry mass to compound concentration in soil dry mass after 60 to 151 days post germination; procedure, shortened: as §2
Leaf [15] = assay: Drug uptake in Solanum lycopersicum (tomato) leaves after 60 to 151 days post germination by GC-ECD analysis; type: ADME; procedure, shortened: as §1

Compound | Drug uptake (Fruit [1]) [ng/g] | Drug uptake (Root [2]) [ng/g] | Ratio [3] | logP [4] | Drug uptake (Stem [5]) [ng/g] | Drug uptake (Leaf [6]) [ng/g] | Drug uptake (Root [7]) [ng/g] | Drug uptake (Fruit [8]) [ng/g] | Drug uptake (Stem [9]) [ng/g] | Drug uptake (Leaf [10]) [ng/g] | Ratio [11] | Drug uptake (Stem [12]) [ng/g] | Drug uptake (Root [13]) [ng/g] | Ratio [14] | Drug uptake (Leaf [15]) [ng/g]
O=S1OC[C@@H]2[C@H](CO1)[C@@]1(Cl)C(Cl)=C(Cl)[C@]2(Cl)C1(Cl)Cl (stereo partly drawn) [ALPHA-ENDOSULFAN] | 12.3 | 1.3 | 10 | < 4 | 0.9 | 1 | 0.8 | 4.5 | 1.2 | 1.5 | 18.6 | 0.9 | 0.3 | 4.3 | 3.5
Cl[C@H]1[C@H](Cl)[C@H](Cl)[C@@H](Cl)[C@H](Cl)[C@H]1Cl [ALPHA-HEXACHLOROCYCLOHEXANE] | 1.4 | 0.4 | 9.5 | < 4 | 1.3 | 1.2 | 1.9 | 7.4 | 1.7 | 0.8 | 4 | 1.1 | 1.3 | 13 | 0.6
O=S1OC[C@@H]2[C@H](CO1)[C@]1(Cl)C(Cl)=C(Cl)[C@]2(Cl)C1(Cl)Cl (stereo partly drawn) [BETA-ENDOSULFAN] | 10.8 | 0.9 | 50 | < 4 | 1.6 | 1.1 | 2 | 6.6 | 1.1 | 2.9 | 15 | 3.2 | 0.9 | 15 | 3.3
Cl[C@H]1[C@H](Cl)[C@@H](Cl)[C@H](Cl)[C@@H](Cl)[C@@H]1Cl [BETA-HEXACHLOROCYCLOHEXANE] | 1.5 | 1.1 | 9.2 | < 4 | 2.1 | 4.2 | 3.7 | 5.4 | 8.9 | 2.2 | 2.7 | 4.2 | 1.2 | 3 | 1.6
Clc1ccc(C(c2ccc(Cl)cc2)C(Cl)(Cl)Cl)cc1 [CHLOROPHENOTHANE] | 8.8 | 2.5 | 2.6 | > 6 | 6.8 | 8.9 | 19.2 | 29.2 | 9.4 | 8.24 |  | 10.5 | 7.3 |  | 2.3
Cl[C@H]1[C@H](Cl)[C@@H](Cl)[C@H](Cl)[C@@H](Cl)[C@H]1Cl [DELTA-HEXACHLOROCYCLOHEXANE] | 1.4 | 0.8 | 18.5 | < 4 | 1.6 | 2.4 | 3.7 | 2.3 | 4.7 | 1.1 | 0.7 | 3.6 | 1.7 | 1.5 | 1.2
ClC(Cl)=C(c1ccc(Cl)cc1)c1ccc(Cl)cc1 [DICHLORODIPHENYLDICHLOROETHYLENE] | 3.2 | 23.2 | 5.3 |  | 1.8 | 2.8 | 9.1 | 6.4 | 7.4 | 2.2 |  | 8.6 | 2.4 |  | 6
O=S1(=O)OCC2C(CO1)C1(Cl)C(Cl)=C(Cl)C2(Cl)C1(Cl)Cl (stereo not given) [ENDOSULFAN SULFATE] | 80.6 | 21.1 | 9.2 | < 4 | 82.1 | 126.5 | 151.6 | 305.5 | 246.9 | 48.2 | 1.3 | 99.7 | 71.4 | 4.5 | 38.2
Cl[C@H]1[C@H](Cl)[C@@H](Cl)[C@@H](Cl)[C@H](Cl)[C@H]1Cl [LINDANE] | 2.1 | 4.7 | 12.3 | < 4 | 4.6 | 9.9 | 16.2 | 14.4 | 27.5 | 4 | 3.9 | 9.4 | 3.9 | 3.2 | 0.9

From ChEMBL document CHEMBL3046143, “Occurrence and distribution of organochlorine pesticides (OCPs) in tomato (Lycopersicon esculentum) crops from organic production” (J Agric Food Chem, 2003)
